Experimental findings from ChEMBL document CHEMBL1145979, “Synthetic analogues of the bacterial signal (quorum sensing) molecule N-(3-oxododecanoyl)-L-homoserine lactone as immune modulators” (J Med Chem, 2003) are described below.

For one experiment, the species on record is Mus musculus. In words: Inhibition of murine splenocyte proliferation; Not active. The class given is functional. An outline of the steps: (§1)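 Spleens from 8-week-old female BALB/c mice were made into single-cell suspensions and the red cells lysed (Tris/NH4Cl, pH 7.2). Cultured at 100 000 cells per well in complete T-cell medium with ConA 1 μg/mL and doubling-down dilutions of compound from 1 mM to 0.1 μM, 48 h at 37 °C, 5% CO2. Then 0.25 μCi [³H]-thymidine was added for 24 h and uptake counted; IC50 derived.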
Take `CCCCCCCCCC(=O)CC(N)=O`: the IC50 (in general, the point on the concentration scale where inhibition reaches its midpoint) is “Not Active”.

Take `O=C(O)CCCCCCCCCCC(=O)CC(=O)N[C@H]1CCOC1=O`: the half-maximal inhibitory concentration (IC50) result is given as “Not Active”.

For the next experiment, the species on record is Mus musculus. In words: Inhibition of murine splenocyte proliferation. The class given is functional. An outline of the steps:
as §1
As for `CCCCCCCCC(=O)CC(=O)N[C@H]1CCOC1=O`, 8.9 µM corresponded to half-maximal inhibition (IC50). In other words, the single-digit micromolar range.

Regarding `CCCCCCCCCC(=O)CC(=O)N[C@@H](CCO)C(=O)OC`, the IC50 was 53 µM.

Turning to `C=CCCCCCCCCC(=O)CC(=O)N[C@H]1CCOC1=O`, half-maximal inhibition (IC50) was put at 7 µM. This IC50 lies about 7.6-fold lower than the previous one.

The compound `CCCCCC(=O)CC(=O)N[C@H]1CCOC1=O` gave a half-inhibitory concentration (IC50) of 400 µM.

Turning to `CCCCCCCC(=O)CC(=O)N[C@H]1CCOC1=O`, the half-maximal inhibitory concentration (IC50) is 21 µM. This IC50 is about 19-fold lower than that of the compound before.

In turn, `CCCCCCCCCCCC(=O)CC(=O)N[C@H]1CCOC1=O` displayed an IC50 of 6.3 µM.

The compound `CCCCCCCCCC(=O)CC(=O)N[C@H]1CCOC1=O` came in with an IC50 of 4 µM.

With `CCCCCC(C)CCC(=O)CC(=O)N[C@H]1CCOC1=O` (some centres undefined), it took 5 µM to reach half-maximal inhibition (IC50).

As for `O=C(CCCCCCCCCCBr)CC(=O)N[C@H]1CCOC1=O`, the concentration for half-maximal inhibition (IC50) was 3 µM.

With `CCCCCCCCCC(O)CC(=O)N[C@H]1CCOC1=O` (some centres undefined), the half-inhibitory concentration (IC50) came to 12.5 µM.

For `CCCCCCCCCCCC(O)CC(=O)N[C@H]1CCOC1=O` (some centres undefined), inhibition was half-maximal at 7 µM (IC50).

The compound `CCCCCCCCCCCC(=O)N[C@H]1CCOC1=O` registered a concentration for half-maximal inhibition (IC50) of 52 µM.

As to `COC(=O)CCCCCCCCCC(=O)CC(=O)N[C@H]1CCOC1=O`, the IC50 is 60 µM.

Take `O=C(CCCCCCCCCBr)CC(=O)N[C@H]1CCOC1=O`: it took 6 µM to reach half-maximal inhibition (IC50).

Regarding `CCCCCCCCCCC(=O)CC(=O)N[C@H]1CCOC1=O`, half-maximal inhibition (IC50) required 4.3 µM.

Regarding `CCCCCCCCCC(=O)N[C@H]1CCOC1=O`, the midpoint of inhibition, the IC50, lay at 33 µM.

`CCCCCCCCCC(=O)CC(=O)NC1CCSC1=O` (centres undefined) registered a concentration for half-maximal inhibition (IC50) of 150 µM. This IC50 lies about 4.5-fold higher than the previous one.

On to `O=C(CCCCCCCCCO)CC(=O)N[C@H]1CCOC1=O`, for which the IC50 turned out to be 8 µM.

For `CCC/C=C/CCCCCCC(=O)CC(=O)N[C@H]1CCOC1=O`, the IC50 was found to be 15 µM.

The compound `CCCCCC/C=C\CCCC(=O)CC(=O)N[C@H]1CCOC1=O` came in with an IC50 of 17 µM.

For `C=CCCCCCCCCCC(=O)CC(=O)N[C@H]1CCOC1=O`, the IC50 was 10 µM.

In the case of `CCCCCCCCCCC(=O)N[C@H]1CCOC1=O`, the midpoint of inhibition, the IC50, lay at 90 µM. This IC50 lies about 9-fold higher than the previous one.
